# HCV core dimer: HCV core protein dimerization inhibition; actives 0.33% (n = 300,000); TR-FRET GST/Flag-core106 dimerization, 1536-well; inhibition, % at 5 µM; AID 1899;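 active = inhibition above the mean of all tested compounds plus 3 SD, set per screening campaign, cut at about 45% in these data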
#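 System: GST/Flag-tagged HCV core106 proteins. Incubation: compound-protein-antibody incubation 4 h at 22.5 °C. Technique: HTRF with 340 nm excitation, 617/671 nm emission. Medium: KF-containing HEPES buffer, pH 7.45, DTT, CHAPS, BSA. Read-out: inhibition (%) from 671 over 617 nm ratio. Also added: Eu(K)-anti-GST 90 ng/mL plus XL665-anti-Flag 1 µg/mL.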
# NadD inh: inhibitors of Staphylococcus aureus NadD; actives 0.78% (n = 360,000); inhibition, % at 20 µM; purified NadD enzyme, colorimetric absorbance read-out; in the data active = inhibition above about 26%
# ABHD5 PLIN5 PPI: ABHD5-PLIN5 protein interaction inhibition; Q00G26+Q8WTS1; Split G. princeps luciferase complementation, luminescence, 4 h; inhibition, % at 4 µM; actives 0.78% (n = 360,000); AID 602281;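 active = inhibition above the mean inhibition across every tested compound plus 3 SD, cut at about 22% in these data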;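 also: 0% = DMSO only wells and the 100% control is not disclosed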
# Target sequence (Q00G26 whole entry, looked up): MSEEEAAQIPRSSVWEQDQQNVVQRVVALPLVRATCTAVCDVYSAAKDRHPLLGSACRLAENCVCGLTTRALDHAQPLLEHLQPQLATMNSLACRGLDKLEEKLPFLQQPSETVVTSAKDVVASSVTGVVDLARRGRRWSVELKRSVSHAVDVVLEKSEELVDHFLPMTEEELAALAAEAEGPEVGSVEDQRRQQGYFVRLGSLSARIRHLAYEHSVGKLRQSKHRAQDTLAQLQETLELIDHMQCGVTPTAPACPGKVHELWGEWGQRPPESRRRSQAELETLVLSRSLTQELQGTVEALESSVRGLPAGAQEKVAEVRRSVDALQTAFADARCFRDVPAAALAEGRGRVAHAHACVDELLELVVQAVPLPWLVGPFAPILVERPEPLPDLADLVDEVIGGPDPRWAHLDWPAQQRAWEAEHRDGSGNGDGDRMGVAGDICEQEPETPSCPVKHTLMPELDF
# Target sequence (Q8WTS1 whole entry, looked up): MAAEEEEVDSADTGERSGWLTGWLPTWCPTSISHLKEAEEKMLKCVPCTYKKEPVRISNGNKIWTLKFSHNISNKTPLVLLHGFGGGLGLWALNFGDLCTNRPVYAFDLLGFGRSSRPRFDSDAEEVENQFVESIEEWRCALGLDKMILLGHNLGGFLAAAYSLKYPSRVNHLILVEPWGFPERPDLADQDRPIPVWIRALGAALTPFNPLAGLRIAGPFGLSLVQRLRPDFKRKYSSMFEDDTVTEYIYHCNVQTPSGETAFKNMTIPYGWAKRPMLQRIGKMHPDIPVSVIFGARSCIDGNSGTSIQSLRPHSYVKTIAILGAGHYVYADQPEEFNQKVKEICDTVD
# rCAG RNA binder: binds r(CAG) RNA repeats; r(CAG) RNA repeat, TO-PRO-1 dye displacement fluorescence; inhibition, % at 3 µM; AID 651821; actives 1.3% (n = 370,000);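 active = inhibition above the plate cutoff, the mean of all test compounds on that plate plus 3 SD, cut at about 35% in these data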;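 also: 0% = DMSO alone and 100% = 100 µM mitoxantrone as full dye displacement; higher means more dye released from RNA so lower well fluorescence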
# rCAG binder conf: r(CAG) RNA repeat binding, confirmation. shares compounds with rCAG RNA binder. TO-PRO-1 dye displacement fluorescence. inhibition, % at 3 µM. actives 70% (n = 4,300). AID 652065;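 active = inhibition above a per-plate cutoff, the mean inhibition of sample wells plus 3 SD, cut at about 35% in these data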;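 also: loss of TO-PRO-1 fluorescence as compound displaces dye from 1x1 AA loop RNA; 0% = DMSO only wells and 100% = 100 µM mitoxantrone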
# DNA CAG counter: DNA CAG dye complex inhibition counter-screen. d(CAG) DNA oligo TO-PRO-1 dye displacement, fluorescence. shares compounds with rCAG RNA binder. inhibition, % at 3 µM. AID 652068. actives 94% (n = 4,300);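 active = inhibition above its plate's cutoff, the mean test-well inhibition plus 3 SD, cut at about 4.8% in these data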;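 also: 0% = DNA dye mix with DMSO and 100% = 100 µM mitoxantrone; hits displace the dye from DNA and so lower well fluorescence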
# DNA CAG DR: DNA CAG dye complex inhibition, dose response counter-screen; DNA CAG/GTC duplex TO-PRO-1 dye displacement fluorescence; AID 686960; actives 20% (n = 250); shares compounds with rCAG RNA binder; IC50, µM; in the data active = IC50 below about 10 µM
# Starred values were filed as active, the others as inactive; i = inactive; / = not tested or not shown. This is a sample that favours compounds with a hit; in the whole collection about 2.6% have one here.
SMILES,HCV core dimer,NadD inh,ABHD5 PLIN5 PPI,rCAG RNA binder,rCAG binder conf,DNA CAG counter,others
COc1ccc(CN2C[C@H](COCc3ccccc3)Oc3cccc(N4CCCC4)c3S2(=O)=O)cc1,/,/,/,8,/,/,
CCOC(=O)NC(=O)/C(C#N)=N\Nc1ccc(Cl)cc1,-3,1,1,24,/,/,
N#Cc1ccc(/C=C2\CC3(OC(=O)c4cccc(F)c4)CCCN2C3)cc1 (configuration not stated),/,/,/,-2,/,/,
O=C(O)CC/C(=C\c1ccccc1[N+](=O)[O-])c1nc2ccccc2s1,-1,0,-2,19,/,/,
CCC(OC(=O)c1cccs1)C(=O)NCc1ccco1 (configuration not stated),0,3,-7,4,/,/,
COC(=O)c1sc(-c2ccc(C(C)(C)C)cc2)cc1NC(=O)COCC(=O)O,23,-8,-4,64*,73*,31*,DNA CAG DR=9.1*
COc1ccc(-c2cc3ccc(OCc4nn[nH]n4)cc3oc2=O)cc1OC,0,1,3,35*,19,4.7*,
Cc1ccc(S(=O)(=O)N2[C@@H](c3ccc(Cl)cc3)C(C(=O)O)=CC[C@H]2c2cccc(C)c2)cc1,12,10,0,4,/,/,
O=C(NC1CCCCN(Cc2cccc(F)c2)C1=O)c1ccc2ccccc2c1 (configuration not stated),/,/,/,3,/,/,
O=C(C(=O)N1CCN(CCN2CCOCC2)CC1)c1ccccc1,/,/,5,-1,/,/,
O=C(CCN1C(=O)S/C(=C\c2ccc(F)cc2)C1=O)Nc1ccc(O)cc1C(=O)O,7,-2,1,49*,28,6.8*,
CC[C@@H]1C=C(C(=O)O)[C@H](c2cccc(C)c2)N1S(=O)(=O)c1ccc(C)cc1,/,-2,0,7,/,/,
O=C(NCCc1ccccc1)OCc1cn(Cc2ccc(F)c(F)c2)nn1,/,/,/,-2,/,/,
O=C(N/N=C/c1ccc([N+](=O)[O-])o1)c1ccccc1NS(=O)(=O)c1cccs1,7,4,0,45*,41*,15*,
COc1ccc(C(=O)Oc2coc(CSc3nnc(NC(=O)c4cccs4)s3)cc2=O)cc1,43,25,5,35*,52*,16*,
C/C(=C/c1[nH]c(N)[n+](CC2CC2)c1Cc1ccccc1)Cn1[nH]c(=O)n(-c2ccccc2)c1=O,/,/,/,6,/,/,
CC(C)(C)c1ccc(S(=O)(=O)NC(=O)C2(C)CCN2C(=O)CC2CCCCC2)cc1 (configuration not stated),/,3,-1,44*,31,5.3*,
O=C(CCN1C(=O)S/C(=C/c2ccc(F)cc2)C1=O)Nc1ccc(O)c(C(=O)O)c1,10,-2,0,51*,36*,9.1*,
O=C(/C=C/c1ccccc1)NC(NC(=S)Nc1ccc(C(=O)O)cc1)C(Cl)(Cl)Cl (configuration not stated),19,2,-3,65*,56*,14*,
CC(C)(C)c1ccc(S(=O)(=O)NC(=O)C2(C)CCN2C(=O)Cc2cc(F)ccc2F)cc1 (configuration not stated),/,-3,-2,38*,30,5.6*,
COc1cc(/C=C2\SC(=S)N(NS(=O)(=O)c3ccccc3)C2=O)cc(OC)c1OC,7,-1,4,65*,65*,27*,
Cc1cccc(-c2cc(C(=O)Nc3ccc4c(c3)OCCO4)c3ccccc3n2)c1,15,18,4,8,/,/,
COc1cccc(C(=O)N[C@H](C(=O)N2CCC[C@H]2C(=O)NCCc2ccccc2Cl)c2ccccc2)c1,/,/,/,0,/,/,
O=C(NNC(=S)Nc1ccc(Cl)cc1Cl)c1ccc(N2CCOCC2)c([N+](=O)[O-])c1,8,4,1,95*,87*,63*,
COC(=O)[C@]12C[C@H](CC(=O)NCC34CC5CC(CC(C5)C3)C4)C(=O)N(Cc3cccc4ccccc34)C1=C[C@H](C1CCCC1)O[C@@H]2C,/,/,/,7,/,/,
SMILES,HCV core dimer,NadD inh,ABHD5 PLIN5 PPI,rCAG RNA binder,rCAG binder conf,DNA CAG counter,others
Fc1ccccc1-c1n[nH]c(=S)n1N=Cc1ccc(-c2ccccc2)cc1,/,/,/,60*,48*,14*,
COc1ccc(/C=N/NC(=O)c2cccc([N+](=O)[O-])c2)cc1OC,1,1,-3,-2,/,/,
CC(C)(C)C(=O)NC1=NN(c2c(Cl)cc(Cl)cc2Cl)C(=O)C1,2,0,-23,44*,5,4,
COc1cc(NS(=O)(=O)c2ccc(NC(=S)NC(=O)/C=C/c3ccc(OC)c(OC)c3)cc2)ncn1,19,26,2,8,/,/,
CC(C)[C@@H](C(=O)N[C@@H](CCc1ccc(O)cc1)C(=O)O)N(C)C(=O)[C@H](CO)NC(=O)[C@@H](O)[C@H](N)CCCCCCCCl,/,5,0,-2,/,/,
CCOc1ccc(C(C#N)N2CCOCC2)cc1OC (configuration not stated),2,0,3,1,/,/,
O=C1NC(=Nc2ccccc2Cl)S/C1=C\c1cccc([N+](=O)[O-])c1,19,5,7,54*,67*,26*,
COc1ccc2[nH]c(C)c(-c3csc(N)n3)c2c1,-33,2,-3,37*,15,11*,
N#Cc1c(=O)c2nc(NCCCO)ncc2n2c(=O)c3ccccc3[nH]c12,8,9,4,41*,67*,26*,DNA CAG DR=5.4*
O=C(CCCN1C(=O)/C(=C\c2ccco2)SC1=S)Nc1ccc(O)cc1C(=O)O,13,-3,12,90*,78*,43*,
O=C(Cc1ccccc1)N1CCC(Oc2cccnc2)CC1,/,/,/,3,/,/,
Cc1ccc(C)c(NC(=O)NNC(=O)c2cc3ccccc3cc2O)c1,-7,4,0,35*,28,9.0*,
Cc1ccc(S(=O)(=O)N2[C@@H](c3ccc(F)cc3)C(C(=O)O)=CC[C@H]2c2ccc(C(C)C)cc2)cc1,5,11,0,82*,80*,44*,
Cc1onc(-c2ccccc2Cl)c1C(=O)Nc1nnc(-c2cccc([N+](=O)[O-])c2)s1,17,5,5,42*,34,7.4*,
S=c1[nH]nc(-c2n[nH]c3c2CCC3)n1N=Cc1ccc(OCc2ccccc2)cc1,/,/,/,38*,43*,14*,
CN(C)/C=C1/Sc2ccccc2C1=O,-1,7,-2,3,/,/,
COC(=O)[C@]12C[C@H](CC(=O)NCc3cccc4ccccc34)C(=O)N(CCc3ccc(OC)c(OC)c3)C1=C[C@H](COCc1ccccc1)O[C@@H]2C,/,/,/,11,/,/,
CCCn1c(SCC(=O)Nc2ccc(F)c(Cl)c2)nc(O)cc1=O,/,-3,8,13,/,/,
Cc1cccc(NC2=C/C(=N/S(=O)(=O)c3cccs3)c3ccccc3C2=O)c1,-3,4,2,1,/,/,
O=C1N2CCc3ccccc3C2CS(=O)(=O)N1Cc1ccc(F)cc1 (configuration not stated),/,/,/,0,/,/,
